# Assay outcomes from PubChem BioAssay.
# In the library only some 1.7% were active in any assay of this set; here they are far more common.
# DNMT1 inh = inhibitors of human DNMT1; 360,000 tested, 0.83% active; AID 588458; DNMT1 molecular beacon, Hinp1I cleavage, fluorescence; P26358; inhibition (reported as % activation of signal), % at 10 µM; in the data active = inhibition above about 50%
# SUMO1-SIM PPI = modulators of human SUMO1-mediated protein-protein interactions; 360,000 tested, 0.33% active; inhibition, % at 20 µM; AID 602429; P63165; SUMO1 binding to a labelled peptide, TR-FRET, 1 h; in the data active = inhibition above about 37%
# Target sequence (P63165 whole entry, looked up): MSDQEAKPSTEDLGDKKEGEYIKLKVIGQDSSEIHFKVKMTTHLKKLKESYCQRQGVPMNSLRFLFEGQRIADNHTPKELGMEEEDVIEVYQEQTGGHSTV
# LMPTP block = LMPTP (human) inhibition; 360,000 tested, 0.22% active; P24666; recombinant LMPTP-A, OMFP fluorogenic substrate, fluorescence intensity; inhibition, % at 20 µM;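 active = compounds that cut the enzyme signal by at least half of the control window in the single-dose screen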;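 also: plate controls were DMSO wells with enzyme plus substrate for no effect and substrate without enzyme for full effect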
# Target sequence (P24666 whole entry, looked up): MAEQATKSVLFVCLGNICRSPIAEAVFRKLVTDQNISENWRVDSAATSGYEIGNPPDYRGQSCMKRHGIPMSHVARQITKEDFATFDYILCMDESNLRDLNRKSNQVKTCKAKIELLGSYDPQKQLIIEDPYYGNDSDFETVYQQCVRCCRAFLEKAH
#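 Test system – LMPTP-A phosphatase enzyme · Quantity – 0.625 nM LMPTP-A final · Reagent – OMFP substrate, 400 µM final · Dosing – one test concentration per compound, 20 µM, with 3% DMSO overall · Timing – 50 min enzyme reaction at room temperature, protected from light · Detection – fluorescence intensity · Controls – substrate-only low control, DMSO enzyme-plus-substrate high control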
# STEP block = STEP (human) phosphatase inhibition | P54829 | recombinant STEP, OMFP fluorogenic substrate, fluorescence | inhibition, % at 20 µM | 360,000 tested, 0.25% active | AID 588621;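 active = inhibition at 20 µM, scaled per plate between control wells, above about 37%, limit read from the data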;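 also: 0% = DMSO with enzyme and substrate and 100% = substrate only without enzyme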
#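 System: STEP phosphatase, cell-free reaction; Buffer or medium: Bis-Tris pH 6.0 buffer with DTT, detergent; Incubation: 20 min at room temperature, dark; Measured by: fluorescence, 480/540 nm.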
# Scp1 inh = blocks human Scp-1 phosphatase activity; Q9GZU7; Recombinant Scp1, phosphopeptide, malachite green phosphate absorbance; inhibition, % at 20 µM; 340,000 tested, 0.88% active;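 active = inhibition above about 50% at 20 µM, limit read from the data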;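 also: plate controls were DMSO wells with enzyme for no effect and wells lacking enzyme for full effect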
# Target sequence (Q9GZU7 76-261 limits assumed): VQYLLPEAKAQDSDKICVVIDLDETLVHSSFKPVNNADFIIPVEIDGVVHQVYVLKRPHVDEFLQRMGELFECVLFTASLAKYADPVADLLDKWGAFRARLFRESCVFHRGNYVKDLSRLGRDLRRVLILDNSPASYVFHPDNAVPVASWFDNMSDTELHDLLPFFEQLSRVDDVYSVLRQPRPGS
#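 Assay system: SCP-1 catalytic fragment, aa 76-261 | Buffer or medium: Tris acetate buffer pH 5.5 with MgCl2 and Tween-20 | Compound: One concentration, 20 µM, with 1.0% DMSO | Also added: Phospho 17-mer peptide substrate | Signal: Absorbance at 630 nm | Incubation: 45 min enzyme reaction at room temperature | Measure: % inhibition of SCP-1 phosphate liberation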
# Scp-1 conf = Scp-1 (human) inhibition, single-dose confirmed. shares compounds with Scp1 inh. recombinant SCP-1 catalytic domain, phosphate release, malachite green absorbance. inhibition, % at 20 µM. 2,500 tested, 61% active. AID 540281;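 also: plate controls were DMSO with enzyme for no effect and buffer wells lacking enzyme for full effect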
# MG interference = colorimetric interference in Scp-1 counter-screen; AID 540313; Colorimetric interference counterscreen, malachite green absorbance 630 nm; apparent inhibition (interference), % at 20 µM; shares compounds with Scp1 inh; 2,500 tested, under 10 active;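 also: compounds added after enzyme reaction finished so only phosphate colour detection is probed; plate controls were DMSO wells with completed Scp-1 reaction for no effect and substrate wells lacking enzyme for full effect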
# Scp-1 Tm shift = validation of human Scp-1 inhibitors by thermal shift binding; shares compounds with Scp1 inh; Recombinant SCP1, Sypro Orange thermal shift Tm; thermal shift relative to vanadate control, % at 40 µM; 1,500 tested, 25% active;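 active = substances whose mean melting-temperature shift, as a percentage of the reference inhibitor's shift, reaches about 5.3%, limit read from the data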;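 also: 0% = Tm of DMSO wells and 100% = Tm with sodium orthovanadate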
# DNMT1 inh conf = DNMT1 inhibition confirmation, single concentration. 2,300 tested, 8% active. DNMT1 molecular beacon HinP1I cleavage, fluorescence. shares compounds with DNMT1 inh. inhibition, % at 10 µM;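 active = average inhibition of at least 30% in the single-concentration confirmation test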
# Beacon interf = shows spectral interference in the DNMT1 beacon assay; DNMT1 molecular beacon spectral interference counterscreen, fluorescence 485/520; activation (fluorescence interference), % at 10 µM; 2,300 tested, 1% active; shares compounds with DNMT1 inh; AID 602387;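 active = activation of at least 30% at 10 µM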;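 also: DNMT1 catalytic domain with a HinP1I cleavage step and a FAM/dabcyl DNA beacon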
# Numbers without * were called inactive; / = no result shown.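 The calls were made as follows, unless noted: active = inhibition of at least 30% at 20 µM; inactive = the rest.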
SMILES,DNMT1 inh,SUMO1-SIM PPI,LMPTP block,STEP block,Scp1 inh,Scp-1 conf,MG interference,Scp-1 Tm shift,DNMT1 inh conf,Beacon interf
Cc1ccc(C(=O)NCc2occc2C(=O)O)o1,53.0*,2.9,-2.6,5.1,53.3*,52.5*,-5.7,-0.3,3.1,1.2
CCOC(=O)CCCn1ccc2cc(S(=O)(=O)N3CCCC3)ccc21,0.0,2.4,-0.2,5.5,-8.6,/,/,/,/,/
O=C1C(=O)c2ccccc2C(O)=C1c1ccccc1F,-2.5,-28.6,-0.7,3.1,-12.8,/,/,/,/,/
S=c1[nH]nc(-c2cc(-c3ccco3)[nH]n2)n1-c1ccccc1Cl,73.2*,34.2,1.0,5.3,75.3*,31.1*,-17.5,10.5*,8.8,8.6
Cc1ccc(-n2nc(-c3ccco3)cc2C(=O)O)cc1,156.3*,25.0,8.9,24.5,66.0*,58.4*,-15.9,7.0*,15.5,-1.1
Cn1c(NC(=O)CCC2CCCCC2)cc(=O)n(C)c1=O,-0.7,9.2,1.1,0.3,-9.1,-12.6,-13.4,/,/,/
O=C(Cc1ccccc1[N+](=O)[O-])NCC(=O)c1ccc2c(c1)OCO2,0.0,-13.6,-0.9,-3.9,7.1,/,/,/,/,/
Cc1ccc(-c2cc(C(=O)N3CCN(c4ccc(F)cc4)CC3)c3ccccc3n2)o1,18.6,-4.2,2.2,1.5,53.0*,28.7,-17.3,/,/,/
Cc1ncc([N+](=O)[O-])n1CCOC(=O)c1cc(Cl)cc(Cl)c1N,60.5*,-2.7,5.8,3.0,61.6*,68.2*,-11.4,12.0*,4.0,3.2
C[n+]1ccccc1C1CCCC/C1=N\NC(N)=S (centres undefined),8.5,-2.1,-1.1,0.3,112.6*,99.7*,0.6,-8.6,/,/
C[C@@H]1CC=C[C@@H]2[C@H]1C(=O)N(Cc1ccccc1)[C@H]2c1cccc(C#Cc2ccccc2)c1,2.9,-1.3,4.8,1.9,70.1*,41.5*,-21.9,-15.7,/,/
CC1(OC(=O)c2ccc(Cl)nc2)C(=O)C=C2C=C3CCCN3C=C2C1=O (centres undefined),66.4*,15.0,3.7,10.3,64.6*,16.4,-11.7,/,5.8,3.6
Cc1c(F)cccc1NC(=O)CCCCCC1NC(=O)NC1C (centres undefined),0.3,0.9,-1.0,-4.8,-0.7,-0.2,-6.8,/,/,/
Cc1nc(Cn2c3ccc(NC(=S)NC4CCCCC4)cc3c(=O)n2C)cs1,-0.4,4.3,-0.4,0.1,/,/,/,/,/,/
CCCCNC(=O)COC(=O)c1c2c(nc3ccccc13)/C(=C/c1cccs1)CC2,-23.5,-8.9,4.2,5.3,5.5,/,/,/,/,/
COc1cc(NC(=O)C(C)N2CCN(C(=O)C3CC3)CC2)cc(OC)c1 (centres undefined),2.6,2.5,-1.1,0.6,-4.8,/,/,/,/,/
O=C(COCC(=O)Nc1cccc(C(F)(F)F)c1)Nc1cccc(C(F)(F)F)c1,-12.9,-3.4,3.1,-1.3,-11.5,/,/,/,/,/
Cc1ccc(CNC(=O)Cn2ccc(NC(=O)OCc3ccccc3)nc2=O)o1,-1.5,5.8,-2.6,-1.9,-8.2,-4.7,-11.5,/,/,/
O=C(NCc1ccccc1)C(c1ccccc1F)n1c(=O)c(-c2ccco2)nc2ccccc21 (centres undefined),/,-11.7,5.0,/,/,/,/,/,/,/
C=CCNC(=S)N1CCN(c2cc3c(cc2F)c(=O)c(C(=O)O)cn3CC)CC1,-0.6,6.5,19.2,1.0,-17.9,/,/,/,/,/
O=C(N/N=C/c1ccc(OC(=O)c2ccco2)cc1)c1ccncc1,2.4,3.8,-0.8,0.6,-2.2,/,/,/,/,/
CCC(C(=O)NC1CCCC1)n1c(C2CC2)nc2ccccc21 (centres undefined),/,-4.0,0.1,/,/,/,/,/,/,/
O=C(N/N=C/c1ccc2c(c1)OCO2)c1cc(-c2ccco2)nc2ccccc12,71.7*,10.5,12.0,4.8,67.5*,45.5*,-14.5,5.1,5.1,0.8
CCOC1=C2[C@@H](CN(S(=O)(=O)c3ccc(C)cc3)[C@H]2c2ccc(Cl)cc2)[C@H]2C(=O)N(c3ccccc3)C(=O)[C@H]2C1,2.5,0.5,1.2,-0.8,/,/,/,/,/,/
CC(C)(C)c1ccc(CC(=O)N2CCC2(C)C(=O)NS(=O)(=O)c2cccs2)cc1 (centres undefined),4.9,-7.7,-1.5,-3.6,/,/,/,/,/,/
SMILES,DNMT1 inh,SUMO1-SIM PPI,LMPTP block,STEP block,Scp1 inh,Scp-1 conf,MG interference,Scp-1 Tm shift,DNMT1 inh conf,Beacon interf
O=C(/C=C/c1ccco1)N1CCN(S(=O)(=O)c2ccccc2)CC1,66.1*,5.7,9.8,18.2,73.0*,69.5*,-9.8,-10.2,4.4,3.8
CN(CCC#N)C(=O)COC(=O)c1c2c(nc3ccccc13)/C(=C\c1ccco1)CC2,77.1*,57.3*,67.3*,36.7,84.4*,53.5*,-11.5,10.3*,7.5,6.5
O=C(O)c1cc(-c2ccco2)nc2cc3ccccc3cc12,75.6*,38.2*,1.1,31.1,91.1*,33.9*,-15.3,3.6,1.8,4.8
COc1cccc(NC(=O)CN(C)C(=O)c2cc(-c3ccco3)nc3ccccc23)c1,54.6*,-5.4,12.4,4.4,64.3*,60.8*,-12.3,5.3*,2.6,0.3
Cc1cc(NC2CCCCC2)nc2ccccc12,2.5,1.7,4.1,-1.7,4.5,/,/,/,/,/
O=C(O)C1=C(C(=O)O)C2C=CC1C2,60.4*,24.5,0.6,33.3,72.0*,51.6*,-15.0,-3.0,5.0,2.4
CN(CCOC(=O)/C=C/c1ccco1)Cc1ccccc1,78.0*,0.5,0.3,3.0,65.6*,52.9*,-8.2,1.2,9.0,-2.9
Cc1cc(C=O)c(C)n1-c1ccc(Cl)c(C(=O)O)c1,87.7*,10.2,3.7,65.6*,73.6*,76.1*,-15.6,6.2*,21.0,-2.2
NS(=O)(=O)c1ccc(CCNC(=O)CCS(=O)(=O)c2ccc(Br)cc2)cc1,86.5*,74.7*,0.0,5.9,95.6*,66.0*,-16.1,-25.3,3.9,2.6
CSc1nc(SCCO)c2sc3nc(-c4ccco4)c4c(c3c2n1)CC(C)(C)OC4,98.3*,60.3*,45.1,8.5,78.6*,43.1*,-10.1,7.4*,7.5,1.0
